# In ChEMBL document CHEMBL5058577, “EUbOPEN Chemogenomics Library 2 (Multiplex)” (2022):
# Tested on: HEK-293T
# Test: Multiplex assay against HEK293T
# Type: toxicity, cell-based
# Conditions: human
# In short: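 Cells stained live at seeding with Hoechst33342, BioTracker Green Microtubule Cytoskeleton Dye, MitoTracker Red and Annexin V Alexa Fluor 680 were imaged on a CQ1 microscope at 37°C and 5% CO2 after compound addition. Their classification by CellPathfinder machine-learning gating ran from Hoechst high-intensity objects versus normal cells, to healthy, pyknosed or fragmented nuclei among normal cells, to mitotic or apoptotic among pyknosed cells. Tubulin, mitochondrial-mass and membrane-permeability phenotypes are per cents of healthy-nucleus cells.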
# [1] = 12 h, 1 µM, compound concentration 1 uM, replicate 1
# [2] = 12 h, 1 µM, compound concentration 1 uM, replicate 2
# [3] = 12 h, 10 µM, compound concentration 10 uM, replicate 1
# [4] = 12 h, 10 µM, compound concentration 10 uM, replicate 2
# [5] = 24 h, 1 µM, compound concentration 1 uM, replicate 1
# [6] = 24 h, 1 µM, compound concentration 1 uM, replicate 2
# [7] = 24 h, 10 µM, compound concentration 10 uM, replicate 1
# [8] = 24 h, 10 µM, compound concentration 10 uM, replicate 2
# [9] = 48 h, 1 µM, compound concentration 1 uM, replicate 1
# [10] = 48 h, 1 µM, compound concentration 1 uM, replicate 2
# [11] = 48 h, 10 µM, compound concentration 10 uM, replicate 1
# [12] = 48 h, 10 µM, compound concentration 10 uM, replicate 2
smiles,measurement,setting,value
OCCCNc1cc(-c2ccnc(Nc3cccc(Cl)c3)n2)ccn1,Population Apoptotic (%),[1],66%
same,Population Fragmented Nuclei (%),[1],9%
same,Population Healthy Nuclei (%),[1],66%
same,Population Hoechst High Intensity Objects (%),[1],14%
same,Population Membrane Permeable-Phenotype (%),[1],0%
same,Population Mitochondria Different-Phenotype (%),[1],82%
same,Population Mitotic Cells (%),[1],33%
same,Population Normal (%),[1],85%
same,Population Pyknosed Nuclei (%),[1],24%
same,Population Tubulin-Different-Phenotype (%),[1],75%
same,Total Cell Count,[1],204
same,Population Apoptotic (%),[2],65%
same,Population Fragmented Nuclei (%),[2],8%
same,Population Healthy Nuclei (%),[2],74%
same,Population Hoechst High Intensity Objects (%),[2],11%
same,Population Mitochondria Different-Phenotype (%),[2],88%
same,Population Mitotic Cells (%),[2],34%
same,Population Normal (%),[2],88%
same,Population Pyknosed Nuclei (%),[2],16%
same,Population Tubulin-Different-Phenotype (%),[2],57%
same,Total Cell Count,[2],173
same,Population Apoptotic (%),[3],78%
same,Population Fragmented Nuclei (%),[3],14%
same,Population Healthy Nuclei (%),[3],55%
same,Population Hoechst High Intensity Objects (%),[3],30%
same,Population Membrane Permeable-Phenotype (%),[3],1%
same,Population Mitochondria Different-Phenotype (%),[3],83%
same,Population Mitotic Cells (%),[3],21%
same,Population Normal (%),[3],69%
same,Population Pyknosed Nuclei (%),[3],30%
same,Population Tubulin-Different-Phenotype (%),[3],80%
same,Total Cell Count,[3],249
same,Population Apoptotic (%),[4],75%
same,Population Healthy Nuclei (%),[4],67%
same,Population Hoechst High Intensity Objects (%),[4],41%
same,Population Membrane Permeable-Phenotype (%),[4],10%
same,Population Mitochondria Different-Phenotype (%),[4],85%
same,Population Mitotic Cells (%),[4],25%
same,Population Normal (%),[4],58%
same,Population Pyknosed Nuclei (%),[4],18%
same,Population Tubulin-Different-Phenotype (%),[4],72%
same,Total Cell Count,[4],224
same,Population Apoptotic (%),[5],91%
same,Population Fragmented Nuclei (%),[5],10%
same,Population Healthy Nuclei (%),[5],66%
same,Population Hoechst High Intensity Objects (%),[5],14%
same,Population Membrane Permeable-Phenotype (%),[5],0%
same,Population Mitochondria Different-Phenotype (%),[5],80%
same,Population Mitotic Cells (%),[5],8%
same,Population Normal (%),[5],85%
same,Population Pyknosed Nuclei (%),[5],22%
same,Population Tubulin-Different-Phenotype (%),[5],61%
same,Total Cell Count,[5],228
same,Population Apoptotic (%),[6],77%
same,Population Fragmented Nuclei (%),[6],13%
same,Population Healthy Nuclei (%),[6],76%
same,Population Hoechst High Intensity Objects (%),[6],15%
same,Population Mitochondria Different-Phenotype (%),[6],86%
same,Population Mitotic Cells (%),[6],22%
same,Population Normal (%),[6],84%
same,Population Pyknosed Nuclei (%),[6],10%
same,Total Cell Count,[6],202
same,Population Apoptotic (%),[7],71%
same,Population Fragmented Nuclei (%),[7],16%
same,Population Healthy Nuclei (%),[7],44%
same,Population Hoechst High Intensity Objects (%),[7],41%
same,Population Membrane Permeable-Phenotype (%),[7],0%
same,Population Mitochondria Different-Phenotype (%),[7],85%
same,Population Mitotic Cells (%),[7],28%
same,Population Normal (%),[7],58%
same,Population Pyknosed Nuclei (%),[7],38%
same,Population Tubulin-Different-Phenotype (%),[7],88%
same,Total Cell Count,[7],237
same,Population Apoptotic (%),[8],78%
same,Population Fragmented Nuclei (%),[8],15%
same,Population Healthy Nuclei (%),[8],54%
same,Population Hoechst High Intensity Objects (%),[8],45%
same,Population Membrane Permeable-Phenotype (%),[8],3%
same,Population Mitochondria Different-Phenotype (%),[8],91%
same,Population Mitotic Cells (%),[8],21%
same,Population Normal (%),[8],54%
same,Population Pyknosed Nuclei (%),[8],29%
same,Population Tubulin-Different-Phenotype (%),[8],82%
same,Total Cell Count,[8],207
same,Population Apoptotic (%),[9],82%
same,Population Fragmented Nuclei (%),[9],12%
same,Population Healthy Nuclei (%),[9],51%
same,Population Hoechst High Intensity Objects (%),[9],18%
same,Population Membrane Permeable-Phenotype (%),[9],1%
same,Population Mitochondria Different-Phenotype (%),[9],88%
same,Population Mitotic Cells (%),[9],17%
same,Population Normal (%),[9],81%
same,Population Pyknosed Nuclei (%),[9],35%
same,Population Tubulin-Different-Phenotype (%),[9],68%
same,Total Cell Count,[9],232
same,Population Apoptotic (%),[10],61%
same,Population Fragmented Nuclei (%),[10],17%
same,Population Healthy Nuclei (%),[10],65%
same,Population Hoechst High Intensity Objects (%),[10],21%
same,Population Membrane Permeable-Phenotype (%),[10],0%
same,Population Mitochondria Different-Phenotype (%),[10],84%
same,Population Mitotic Cells (%),[10],38%
same,Population Normal (%),[10],78%
same,Population Pyknosed Nuclei (%),[10],17%
same,Population Tubulin-Different-Phenotype (%),[10],59%
same,Total Cell Count,[10],193
same,Population Apoptotic (%),[11],71%
same,Population Fragmented Nuclei (%),[11],16%
same,Population Healthy Nuclei (%),[11],46%
same,Population Hoechst High Intensity Objects (%),[11],57%
same,Population Membrane Permeable-Phenotype (%),[11],1%
same,Population Mitochondria Different-Phenotype (%),[11],78%
same,Population Mitotic Cells (%),[11],28%
same,Population Normal (%),[11],42%
same,Population Pyknosed Nuclei (%),[11],37%
same,Population Tubulin-Different-Phenotype (%),[11],76%
same,Total Cell Count,[11],262
same,Population Apoptotic (%),[12],83%
same,Population Fragmented Nuclei (%),[12],25%
same,Population Hoechst High Intensity Objects (%),[12],56%
same,Population Membrane Permeable-Phenotype (%),[12],8%
same,Population Mitochondria Different-Phenotype (%),[12],85%
same,Population Mitotic Cells (%),[12],16%
same,Population Normal (%),[12],43%
same,Population Pyknosed Nuclei (%),[12],28%
same,Population Tubulin-Different-Phenotype (%),[12],79%
same,Total Cell Count,[12],238
